Experimental findings from ChEMBL document CHEMBL1147857, “A chromone analog inhibits TNF-alpha induced expression of cell adhesion molecules on human endothelial cells via blocking NF-kappaB activation” (Bioorg Med Chem, 2007) are described below.

Molecules are shown by their SMILES. Active and inactive are the calls of the source. No cut-off for these calls is given here.

Data set [1] is described as follows: Cytotoxicity against HUVEC cells assessed as cell viability at 90 ug/ml after 24 hrs by MTT assay. Type of data set: cell-based. As to conditions: human, read-out: Activity. In a few lines: (§1)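 Primary HUVECs were isolated by mild trypsinization, grown in M-199 with 15% FCS and ECGF, and used at passages 3–4. Cells got compound or 0.25% DMSO vehicle for 24 h. MTT (5 mg/ml) was added for the final 4 h, formazan dissolved in DMSO, and A570 read. Trypan blue exclusion confirmed the result. Runs were done at least 3 times in triplicate wells.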
On the technique in general: Tetrazolium assays rely on reduction of a dye to a coloured formazan, in cell work by metabolically active cells.

Data set [2] relates to HUVEC. In words: Inhibition of TNF-alpha-induced ICAM1 expression in HUVEC cells at 90 ug/ml after 2 hrs by ELISA. As to conditions: Homo sapiens. Type of data set: functional. In a few lines:
(§2)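 Cell-ELISA: HUVECs were pretreated with compound for 2 h, then given TNF-α 10 ng/ml for 16 h (ICAM-1, VCAM-1) or 4 h (E-selectin). Cells were fixed in 1% glutaraldehyde and blocked with 3% milk. Specific mAbs were applied overnight at 4 °C, then HRP goat anti-mouse, with OPD substrate at pH 4.5. The reaction was stopped with H2SO4 and A490 read. % inhibition = [1 − A490(compound)/A490(control)] × 100. Three independent experiments.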
Background: In an ELISA, binding on a coated surface is turned into a signal by an enzyme label.

Data set [3] relates to Liver microsomes. Briefly: Inhibition of NADPH-catalyzed lipid peroxidation in Wistar rat liver microsome at 90 ug/ml after 10 mins. Type of data set: functional. In a few lines: (§3)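 Liver microsomes came from male Wistar rats of about 200 g. Each mix held microsomes (1 mg protein), 0.025 M Tris-HCl pH 7.5, 3 mM ADP and 0.15 mM FeCl3. Mixes were preincubated 10 min at 37 °C, then 10 min with compound in DMSO. Peroxidation was started with 0.5 mM NADPH and stopped with TCA/HCl/TBA. Samples were heated at 95 °C for 30 min and TBA-reactive substance read at 535 nm.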
(In general: Microsomes from liver hold many membrane-bound enzymes, among them those of drug oxidation.)

Data set [4] is described as follows: Cytotoxicity against HUVEC cells assessed as cell viability at 80 ug/ml after 24 hrs by MTT assay. In kind it is cell-based. The note with it: human, read-out: Activity. In a few lines:
as §1

Data set [5] deals with HUVEC. Briefly: Inhibition of TNF-alpha-induced ICAM1 expression in HUVEC cells at 80 ug/ml after 2 hrs by ELISA. Type of data set: functional. The note with it: Homo sapiens. The gist of the method:
as §2

Data set [6] deals with HUVEC. In words: Inhibition of TNF-alpha-induced ICAM1 expression in HUVEC cells after 2 hrs by ELISA. Type of data set: functional, cell-based. The note with it: Homo sapiens. In a few lines:
as §2

Data set [7] has as its system Liver microsomes. In words: Inhibition of NADPH-catalyzed lipid peroxidation in Wistar rat liver microsome at 80 ug/ml after 10 mins. Type of data set: functional. In a few lines: as §3
Data set [8] is described as follows: Cytotoxicity against HUVEC cells assessed as cell viability at 100 ug/ml after 24 hrs by MTT assay. Type of data set: cell-based. The note with it: human, read-out: Activity. The gist of the method: as §1
Data set [9] deals with HUVEC. Briefly: Inhibition of TNF-alpha-induced ICAM1 expression in HUVEC cells at 100 ug/ml after 2 hrs by ELISA. The note with it: Homo sapiens. In kind it is functional. The gist of the method:
as §2

In data set [10] the test system is Liver microsomes. Briefly: Inhibition of NADPH-catalyzed lipid peroxidation in Wistar rat liver microsome at 100 ug/ml after 10 mins. In kind it is functional. In a few lines:
as §3

Data set [11] can be described thus: Cytotoxicity against HUVEC cells assessed as cell viability at 60 ug/ml after 24 hrs by MTT assay. In kind it is cell-based. As to conditions: human, read-out: Activity. The gist of the method:
as §1

Data set [12] deals with HUVEC. Briefly: Inhibition of TNF-alpha-induced ICAM1 expression in HUVEC cells at 60 ug/ml after 2 hrs by ELISA. Type of data set: functional. The note with it: Homo sapiens. The gist of the method:
as §2

Data set [13] has as its system Liver microsomes. In words: Inhibition of NADPH-catalyzed lipid peroxidation in Wistar rat liver microsome at 60 ug/ml after 10 mins. In kind it is functional. In a few lines: as §3
Data set [14] can be described thus: Cytotoxicity against HUVEC cells assessed as cell viability at 110 ug/ml after 24 hrs by MTT assay. Type of data set: cell-based. As to conditions: human, read-out: Activity. The gist of the method: as §1
In data set [15] the test system is HUVEC. Briefly: Inhibition of TNF-alpha-induced ICAM1 expression in HUVEC cells at 110 ug/ml after 2 hrs by ELISA. In kind it is functional. As to conditions: Homo sapiens. In a few lines:
as §2

Data set [16] relates to Liver microsomes. Briefly: Inhibition of NADPH-catalyzed lipid peroxidation in Wistar rat liver microsome at 110 ug/ml after 10 mins. Type of data set: functional. In a few lines: as §3
Data set [17] in a line: Cytotoxicity against HUVEC cells assessed as cell viability at 70 ug/ml after 24 hrs by MTT assay. In kind it is cell-based. The note with it: human, read-out: Activity. In a few lines: as §1
Data set [18] deals with HUVEC. In words: Inhibition of TNF-alpha-induced ICAM1 expression in HUVEC cells at 70 ug/ml after 2 hrs by ELISA. Type of data set: functional. As to conditions: Homo sapiens. The gist of the method: as §2
In data set [19] the test system is Liver microsomes. Briefly: Inhibition of NADPH-catalyzed lipid peroxidation in Wistar rat liver microsome at 70 ug/ml after 10 mins. In kind it is functional. The gist of the method:
as §3

In data set [20] the test system is HUVEC. Briefly: Inhibition of TNF-alpha-induced E-selectin expression in HUVEC cells at 90 ug/ml after 2 hrs by ELISA. In kind it is functional. The note with it: Homo sapiens. The gist of the method: as §2
Data set [21] relates to HUVEC. Briefly: Inhibition of TNF-alpha-induced VCAM1 expression in HUVEC cells at 90 ug/ml after 2 hrs by ELISA. In kind it is functional. As to conditions: Homo sapiens. In a few lines: as §2
Data set [22] relates to HUVEC. Briefly: Inhibition of TNF-alpha-induced ICAM1 expression in HUVEC cells at 90 ug/ml after 2 hrs by flow cytometry. In kind it is functional. As to conditions: Homo sapiens. In a few lines: (§4)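 Flow cytometry: HUVECs were pretreated with compound for 2 h, then given TNF-α 10 ng/ml for 16 h (ICAM-1, VCAM-1) or 4 h (E-selectin). Cells were dislodged and stained with mAb (1.0 µg/10^6 cells, 30 min, 4 °C), then FITC goat anti-mouse IgG. Cells were fixed in 1% paraformaldehyde and 20,000 events acquired. Autofluorescence was subtracted and mean fluorescence intensity taken from three independent experiments.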

Data set [23] deals with HUVEC. Briefly: Inhibition of TNF-alpha-induced E-selectin expression in HUVEC cells at 90 ug/ml after 2 hrs by flow cytometry. The note with it: Homo sapiens. In kind it is functional. The gist of the method:
as §4

Data set [24] has as its system HUVEC. In words: Inhibition of TNF-alpha-induced VCAM1 expression in HUVEC cells at 90 ug/ml after 2 hrs by flow cytometry. As to conditions: Homo sapiens. Type of data set: functional. In a few lines: as §4
For data set [25], the system named is HUVEC. Briefly: Inhibition of TNF-alpha-induced VCAM1 expression in HUVEC cells after 2 hrs by ELISA. Type of data set: functional, cell-based. As to conditions: Homo sapiens. In a few lines:
as §2

Data set [26] concerns HUVEC. Briefly: Inhibition of TNF-alpha-induced E-selectin expression in HUVEC cells after 2 hrs by ELISA. As to conditions: Homo sapiens. Type of data set: functional, cell-based. In a few lines: as §2
Data set [27] deals with Neutrophil. Briefly: Inhibition of TNF-alpha-induced adhesion of neutrophils to endothelium after 2 hrs by neutrophil adhesion assay. Type of data set: functional, cell-based. The note with it: Homo sapiens. In a few lines: (§5)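 Static adhesion: HUVEC monolayers were pretreated with compound for 2 h, then given TNF-α 10 ng/ml for 6 h. Neutrophils from healthy donor blood (dextran sedimentation, Ficoll-Hypaque, hypotonic lysis) were added at 6 × 10^4/well and left 1 h at 37 °C. Bound cells were measured with OPD/CTAB/aminotriazole substrate at A490. % inhibition was calculated as for the ELISA. Three independent experiments.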

Data set [28] has as its system Neutrophil. Briefly: Inhibition of TNF-alpha-induced adhesion of neutrophils to endothelium at 90 ug/ml after 2 hrs by neutrophil adhesion assay. As to conditions: Homo sapiens. Type of data set: functional. In a few lines:
as §5

The subject of data set [29] is HUVEC. In words: Blockade of TNF-alpha-induced p65 nuclear translocation in HUVEC cells after 2 hrs by Western blot. In kind it is functional, cell-based. As to conditions: Homo sapiens. The gist of the method: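 HUVECs (2 × 10^6) were pretreated with or without compound for 2 h, then given TNF-α 10 ng/ml for 30 min. Extracts ran on 8% SDS-PAGE and were blotted with anti-p65, with γ-tubulin as loading control. Detection used an HRP anti-rabbit secondary and DAB.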

Data set [30] deals with HUVEC. Briefly: Inhibition of TNF-alpha-induced NF-kappaB activation in HUVEC after 2 hrs by […] mobility shift assay. In kind it is functional, cell-based. As to conditions: Homo sapiens. In a few lines:
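HUVECs were pretreated with compound for 2 h, then given TNF-α 10 ng/ml for 30 min. Nuclear extract (10 µg) was incubated with 40–80 fmol of 32P-labelled NF-κB oligonucleotide in HEPES/NaCl/Tris buffer pH 7.5 with poly(dI-dC), 30 min at room temperature. Complexes were resolved on a 4% native gel and seen by autoradiography. Specificity was checked with excess unlabelled oligo.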

Turning to `O=c1ccoc2ccccc12` [CHROMONE], in data set [1], the viability at 24 h, 90 ug/ml came to 95%. Further, in the data set with HUVEC [2], 90 µg/mL produced 47.5% inhibition. The inhibition (usually the share of the control response that was lost under treatment) with Liver microsomes [3] came to 25.4%.

For the molecule `CCCOC(=O)/C=C/c1coc2ccccc2c1=O`, the viability at 24 h, 80 ug/ml in data set [4] came to 97%. Also, in the data set on HUVEC [5], the inhibition at 80 µg/mL came out at 81.8%. Half-maximal inhibition with HUVEC [6] (IC50) was put at 227 µM. For the same molecule, the inhibition in the data set on Liver microsomes [7] was 42.5%.

On to `C=CCOC(=O)/C=C/c1coc2cc(O)ccc2c1=O`, for which the viability at 24 h, 100 ug/ml in [8] stood at 97%. The molecule also came in with an inhibition at 100 µg/mL in the data set on HUVEC [9] of 55.2%. Besides, half-maximal inhibition in the data set with HUVEC [6] (IC50) required 273 µM. The inhibition in the data set on Liver microsomes [10] came to 13.3%.

For the molecule `CC(C)OC(=O)/C=C/c1coc2cc(O)ccc2c1=O`, the viability at 24 h, 60 ug/ml in data set [11] worked out at 96%. In addition, in the data set on HUVEC [12], the inhibition at 60 µg/mL amounted to 52.5%. Besides, the IC50 (usually the midpoint of a concentration-inhibition curve) in the data set with HUVEC [6] was 218 µM. The molecule also displayed an inhibition in the data set on Liver microsomes [13] of 26.2%.

As for `CCCOC(=O)/C=C/c1coc2cc(O)ccc2c1=O`, the viability at 24 h, 110 ug/ml in data set [14] was found to be 97%. At 110 µg/mL the inhibition with HUVEC [15] was 63.5%. The molecule also displayed a half-maximal inhibitory concentration (IC50) in the data set on HUVEC [6] of 349 µM. In the data set on Liver microsomes [16], this molecule displayed an inhibition of 39.8%.

Take `CCOC(=O)/C=C/c1coc2cc(O)ccc2c1=O`: the viability at 24 h, 90 ug/ml in data set [1] worked out at 95%. The molecule further displayed an inhibition at 90 µg/mL with HUVEC [2] of 68.2%. The molecule further yielded an IC50 in the data set on HUVEC [6] of 269 µM. For the same molecule, the inhibition in the data set with Liver microsomes [3] was 32.3%.

Consider `CC(C)OC(=O)/C=C/c1coc2ccccc2c1=O`, for which the viability at 24 h, 70 ug/ml in data set [17] stood at 98%. Further, the inhibition at 70 µg/mL with HUVEC [18] amounted to 73.5%. In the data set with HUVEC [6], this molecule displayed an IC50 of 232 µM. This molecule also registered an inhibition in the data set with Liver microsomes [19] of 50.8%.

Consider `C=CCOC(=O)/C=C/c1coc2ccccc2c1=O`, for which the viability at 24 h, 90 ug/ml in data set [1] is 95%. This molecule came in with an inhibition at 90 µg/mL in the data set with HUVEC [2] of 64.5%. In the data set with HUVEC [6], the concentration for half-maximal inhibition (IC50) came out at 251 µM. The same molecule registered an inhibition with Liver microsomes [3] of 43.4%.

Turning to `CCOC(=O)/C=C/c1coc2ccccc2c1=O`, the inhibition at 90 µg/mL is above 95% in the data set with HUVEC [20]; above 95% in the data set with HUVEC [21]; 95% with HUVEC [22]; 95% in the data set on HUVEC [23]; 90% with HUVEC [2]; 95% in the data set on HUVEC [24]. In the data set on Neutrophil [28], this molecule had an inhibition at 90 µg/mL of 65%. For the same molecule, the viability at 24 h, 90 ug/ml in [1] amounted to 96%. Besides, the IC50 in the data set on HUVEC [6] came to 184 µM. Further, the Activity entry in the data set with HUVEC [25], in the data set with HUVEC [26] and in the data set with Neutrophil [27] was “Dose-dependent effect” throughout. Also, the result in the data set on HUVEC [29] and with HUVEC [30] was Active. For the same molecule, the inhibition in the data set on Liver microsomes [3] came to 52.9%.
